Laboratory results from ChEMBL document CHEMBL1156148, “Isolation, structure and biological activities of platencin A(2)-A(4) from Streptomyces platensis” (Bioorg Med Chem, 2010).
Values after ≈ are worked out from the molar mass of the structure shown.

Key:
Haemophilus influenzae = assay: Antibacterial activity against Haemophilus influenzae MSD2261 after 20 hrs by NCCLS method; type: functional; conditions: MSD2261, 20 h
How it was run: (§1)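 Twofold serial broth dilution in cation-adjusted Mueller Hinton broth per NCCLS guidelines. Inoculum 10^5 CFU/mL, incubated at 37 °C for 20 h with compound in growth medium. MIC taken as the lowest concentration preventing visible growth.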

HeLa = assay: Cytotoxicity against human HeLa cells by MTT assay; type: functional, cell-based
Escherichia coli [1] = assay: Antibacterial activity against envelope disrupted Escherichia coli MB5746 after 20 hrs by NCCLS method; type: functional; conditions: MB5746, 20 h; how it was run: as §1
Candida albicans = assay: Antifungal activity against Candida albicans after 20 hrs by NCCLS method; type: functional; how it was run: as §1
Staphylococcus aureus [2] = assay: Antibacterial activity against Staphylococcus aureus expressing FabF antisense plasmid S1-1941 assessed as minimum concentration required to produce differential zone of clearance after 18 hrs by antisense two-plate differential sensitivity cellular assay relative to control; type: functional
How it was run: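 S. aureus RN450 carrying the fabF antisense plasmid S1–1941, plus a vector-only control strain, grown 18–20 h at 37 °C in LB with 34 µg/mL chloramphenicol. Seeded at 1:1000 of OD 3.0 into LB agar with 0.2% glucose and 15 µg/mL chloramphenicol; antisense plates also got 50 mM xylose. Samples added to agar wells, incubated 18 h at 37 °C, and zones measured. MDC was found by twofold serial dilution.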

Enterococcus faecalis = assay: Antibacterial activity against Enterococcus faecalis CL8516 after 20 hrs by NCCLS method; type: functional; conditions: CL8516, 20 h; how it was run: as §1
Staphylococcus aureus [3] = assay: Antibacterial activity against Staphylococcus aureus Lin after 20 hrs by NCCLS method in presence of 50 % serum; type: functional
Staphylococcus aureus [4] = assay: Antibacterial activity against Staphylococcus aureus Smith after 20 hrs by NCCLS method; type: functional; how it was run: as §1
[5] = Inhibition of Staphylococcus aureus FAS2 assessed as 2-[14C]malonyl-CoA incorporation after 90 mins by scintillation counting
How it was run: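 Partially purified S. aureus fatty-acid synthesis enzyme mix (1.26 µg) preincubated 20 min at room temperature with serially diluted compound. Buffer: 100 mM sodium phosphate pH 7.0, EDTA, NADPH, NADH, DTT, β-mercaptoethanol, 20 µM octanoyl-CoA (or lauroyl-CoA), 4% DMSO, 5 µM ACP. Started with 4 µM final [2-14C]malonyl-CoA, run 90 min at 37 °C, stopped with perchloric acid, and counted by scintillation on phospholipid-coated flash plates.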

Bacillus subtilis = assay: Antibacterial activity against Bacillus subtilis MB964 after 20 hrs by NCCLS method; type: functional; conditions: MB964, 20 h; how it was run: as §1
Escherichia coli [6] = assay: Antibacterial activity against wild type Escherichia coli MB2884 after 20 hrs by NCCLS method; type: functional; conditions: MB2884, 20 h; how it was run: as §1

| MIC (Haemophilus influenzae) [µg/mL] | MIC (Escherichia coli [1]) [µg/mL] | MIC (Candida albicans) [µg/mL] | MIC (Enterococcus faecalis) [µg/mL] | MIC (Staphylococcus aureus [3]) [µg/mL] | MIC (Staphylococcus aureus [4]) [µg/mL] | IC50 [5] [µg/mL] | MIC (Bacillus subtilis) [µg/mL] | MIC (Escherichia coli [6]) [µg/mL] | Structure (SMILES) | IC50 (HeLa) [µM] | Activity (Staphylococcus aureus [2]) [µg/mL] |
| --- | --- | --- | --- | --- | --- | --- | --- | --- | --- | --- | --- |
| 64 (≈ 145 µM) | 16 (≈ 36.2 µM) | > 64 | 64 (≈ 145 µM) | > 64 | 16 (≈ 36.2 µM) | 7.1 (≈ 16.1 µM) | 64 (≈ 145 µM) | > 64 | C=C1[C@H]2CC[C@@]3(C=CC(=O)[C@@](C)(CCC(=O)Nc4c(O)ccc(C(=O)O)c4O)[C@@H]3C2)[C@H]1O [PLATENCIN A3] | > 100 | 20 |
| > 64 | 32 (≈ 72.2 µM) | > 64 | > 64 | > 64 | > 64 | 25.1 (≈ 56.6 µM) | > 64 | > 64 | C[C@@]1(O)C[C@@]23C=CC(=O)[C@@](C)(CCC(=O)Nc4c(O)ccc(C(=O)O)c4O)[C@@H]2C[C@@H]1CC3 [PLATENCIN A4] | > 100 | 100 |

| Structure (SMILES) | MIC (Haemophilus influenzae) [µg/mL] | MIC (Escherichia coli [1]) [µg/mL] | MIC (Candida albicans) [µg/mL] | MIC (Enterococcus faecalis) [µg/mL] | MIC (Staphylococcus aureus [3]) [µg/mL] | MIC (Staphylococcus aureus [4]) [µg/mL] | IC50 [5] [µg/mL] | MIC (Bacillus subtilis) [µg/mL] | MIC (Escherichia coli [6]) [µg/mL] | IC50 (HeLa) [µM] | Activity (Staphylococcus aureus [2]) [µg/mL] |
| --- | --- | --- | --- | --- | --- | --- | --- | --- | --- | --- | --- |
| C=C1C[C@@]23C=CC(=O)[C@@](C)(CCC(=O)Nc4c(O)ccc(C(=O)O)c4O)[C@@H]2C[C@@H]1CC3 [PLATENCIN] | 64 (≈ 150 µM) | 2 (≈ 4.7 µM) | > 64 | 2 (≈ 4.7 µM) | 8 | 0.5 (≈ 1.18 µM) | 12 (≈ 28.2 µM) | 1 (≈ 2.35 µM) | > 64 | 86 | 0.2 |
